RORa activator = activators of orphan receptor RORA, primary screen, cell-based, luminescence; Nuclear receptor ROR-alpha (Homo sapiens), P35398; CHO-K1 Gal4-RORA LBD luciferase reporter; percent increase over mock-subtracted basal signal; activation, % at 10 µM; 65,000 compounds, 1.5% hits; AID 560, 2006;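 active = activation above the mean of all tested compounds plus 3 SD, cut at about 49% in these data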
Target sequence (P35398 whole entry, looked up, the tested form may be a part): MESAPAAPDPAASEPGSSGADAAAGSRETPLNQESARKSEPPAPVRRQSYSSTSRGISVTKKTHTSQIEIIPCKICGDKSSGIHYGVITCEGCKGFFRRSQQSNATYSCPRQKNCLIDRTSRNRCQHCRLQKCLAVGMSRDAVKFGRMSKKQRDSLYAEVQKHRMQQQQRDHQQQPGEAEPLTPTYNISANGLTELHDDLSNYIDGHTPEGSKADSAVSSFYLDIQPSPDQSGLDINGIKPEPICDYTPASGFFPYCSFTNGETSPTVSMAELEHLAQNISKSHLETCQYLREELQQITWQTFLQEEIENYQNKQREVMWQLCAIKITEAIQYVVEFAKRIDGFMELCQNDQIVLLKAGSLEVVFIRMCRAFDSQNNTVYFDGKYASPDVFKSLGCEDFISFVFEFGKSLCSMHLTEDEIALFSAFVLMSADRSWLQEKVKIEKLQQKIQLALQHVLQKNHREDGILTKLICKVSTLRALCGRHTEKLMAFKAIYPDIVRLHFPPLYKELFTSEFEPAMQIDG
Calb biofilm kill = clotrimazole potentiators killing Candida biofilms, primary screen, with clotrimazole, Alamar Blue; C. albicans biofilm + clotrimazole; inhibition, % at 6 µM; 85,000 compounds, 0.14% hits;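 active = inhibition above 20%; inactive = inhibition below 20%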;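 also: preformed 24 hr biofilms exposed to compound for 48 hr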
JNK3 inh = JNK3 kinase activity inhibitors, primary screen, biochemical, human, purified enzyme | Mitogen-activated protein kinase 10 (Homo sapiens), P53779 | HTS | inhibition, % at 8 µM | 60,000 compounds, 0.61% hits; in the data active = inhibition above about 17%
SF-1 act = activators of human SF-1, primary screen, cell-based, CHO-K1, Gal4-SF-1 LBD, luciferase luminescence; Steroidogenic factor 1 (Homo sapiens), Q13285; activation, % at 10 µM; 65,000 compounds, 1.9% hits; AID 522, 2006; CHO-K1 Gal4-SF-1 LBD luciferase reporter; % increase over DMSO SF-1-specific signal;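 active = activation above the mean activation of all tested compounds plus 3 SD, cut at about 50% in these data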
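material = CHO-K1 cells with Gal4–hSF-1 LBD chimera plus Gal4-driven luciferase | compound = 10 µM single point, 1% DMSO | incubation = 20 h compound exposure at 37 °C after 1 h cell settling | measured by = SteadyLite luciferase luminescence | evaluation = percent activation relative to DMSO median and mock-transfected background | control set = DMSO negative control and −SF1 background wells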
Numbers stand for hits; . = inactive; / = not tested or not shown. Rows were chosen to be rich in hits. Some 2.3% of all compounds tested hit in one or more screens of this group.

SMILES	RORa activator	Calb biofilm kill	JNK3 inh	SF-1 act
O=C(Nc1nnc(C2CCCCC2)s1)c1ccco1	.	.	.	70.3
Cc1cc(C(=O)CSc2nc3ccccc3[nH]2)c(C)n1C	59	.	.	61
CSC(=NC1CCCCC1)NS(=O)(=O)c1ccccc1	.	.	/	.
O=C(CCCCCN1C(=O)CCC1=O)Nc1ccc(Cl)c(C(F)(F)F)c1	/	.	/	/
CC(C)CN(C(=O)c1nn(C)c(=O)c2ccccc12)c1nc2ccccc2s1	/	.	/	/
O=C(c1nc(-c2ccccc2)n(-c2ccccc2)n1)N1CCN(S(=O)(=O)c2ccccc2)CC1	.	.	.	.
CCOC(=O)C1CCCN(c2ncnc3c2cnn3-c2cccc(C)c2)C1 (stereo not given)	.	.	/	.
Cc1ccc(SCCC(=O)N2CCOCC2)cc1	51	.	.	.
O=c1oc(-c2cccs2)nc2ccccc12	/	.	/	/
Cc1cccc(-n2ncc3c(N(C)Cc4ccccc4)ncnc32)c1	56	/	.	64
COCc1nnc(NC(=O)c2cccs2)s1	.	.	.	.
COc1ccc(-c2noc(-c3ccco3)n2)cc1OC	.	.	.	50
Cc1nn(-c2ccccc2)c(Cl)c1/C=C1\N=C(c2ccccc2)OC1=O	/	.	/	/
CN(C(=O)c1ccncc1)c1nnc(-c2ccccn2)s1	.	.	.	.
S=c1[nH]nc(-c2cccnc2)o1	.	.	.	.
COc1ccc(-c2nc(SC)n(C(=O)c3ccco3)n2)cc1	.	.	.	58
O=S(=O)(c1ccc(Cl)cc1)n1nnc2ccccc21	/	.	/	/
O=C(c1ccc(-c2nnc(-c3ccccc3)o2)cc1)N1CCCCCC1	60	.	.	.
Cc1cc(Nc2nc3c(c(=O)n(C)c(=O)n3C)n2C)n(-c2ccccc2)n1	.	/	.	.
COc1cccc2cc(-c3cn4cccc(C)c4n3)c(=O)oc12	.	/	.	52.8
Cc1cccc(NC(=O)C2CCCN2S(=O)(=O)c2cccc3cccnc23)c1 (stereo not given)	.	.	.	.
Clc1cccc2sc(N3CCCCC3)nc12	.	/	.	.
CC(C)(C)OC(=O)N1CCN(c2ccc(NC(=O)c3cc4ccccc4oc3=O)cc2)CC1	.	/	/	.
O=C(CN1C(=O)c2ccccc2S1(=O)=O)c1ccccc1	.	.	.	.
CCc1ccc(NC(=O)c2ccc3nc(N)sc3c2)cc1	/	.	/	/
SMILES	RORa activator	Calb biofilm kill	JNK3 inh	SF-1 act
O=C1c2ccccc2C(=O)C1c1ccncc1	.	.	50.7	.
CCn1c(SCc2nc3ccccc3s2)nc2cc(S(=O)(=O)N3CCOCC3)ccc21	.	.	.	63
COc1ccc(C(=O)NCc2cn3c(C)csc3n2)cc1OC	.	/	17	.
O=C(Nc1cccc(NC(=O)C2CC3CCCC(C2)C3=O)n1)C1CC2CCCC(C1)C2=O (stereo not given)	.	.	.	.
CN(C(=O)c1ccno1)c1nnc(-c2ccccn2)s1	.	20.0	.	.
COc1cccc(C(=O)Nc2ccc(-c3nnc(-c4ccco4)o3)cc2)c1	.	/	.	.
Cc1ccc(-n2c(SCC(N)=O)nnc2-c2ccc(S(=O)(=O)N3CCCCC3)cc2)c(C)c1	/	.	/	/
Cc1nc(NC(=O)C2CC3CCCC(C2)C3=O)sc1C (stereo not given)	62	.	.	54
COc1cc(CN/C(C)=C(\C#N)C(N)=O)cc(OC)c1OC	.	.	63	.
CCOc1cccc(C(=O)NC2CCCCC2)c1	.	.	.	52
CCCCC(=O)Nc1ncc(Br)s1	.	.	28	.
Cc1c(-c2nc(N)nc(Nc3ccc(F)cc3)n2)oc2ccccc12	74	.	.	78
Cc1ccc2c(C)nc(NC3=NCN(Cc4ccccc4)CN3)nc2c1	.	.	40	.
COc1ccc(C(CC(=O)Nc2nccs2)n2cccc2)cc1 (stereo not given)	.	.	.	55
COc1cccc(NC(=O)Cn2c(=O)n(CC3CCCO3)c(=O)c3ccccc32)c1 (stereo not given)	/	.	/	/
O=C1c2ccccc2NC(c2ccccc2)N1Cc1ccco1 (stereo not given)	.	36.8	.	.
CCN(CC)S(=O)(=O)c1cc(C(=O)Nc2ccc(Cl)cn2)ccc1C	.	.	.	61
Cc1c(OC(=O)CNC(=O)OC(C)(C)C)ccc2c3c(c(=O)oc12)CCC3	.	/	.	.
CCCCC(=O)Nc1nnc(C)s1	.	.	.	.
COc1ccc(OC)c2sc(N3CCCCC3)nc12	.	.	.	.
CS(=O)(=O)N(Cc1ccccc1)c1ccccc1C(=O)N1CCN(c2ccccc2)CC1	/	.	/	/
COCCn1c(SCc2nc3ccccc3s2)nc2ccccc21	.	.	.	50
C=CCn1c(C)cc(C(=O)CSc2nc3ccccc3o2)c1C	.	.	.	.
CC1CCC2(CC1)NC(=S)N(c1ccccc1)N2 (stereo not given)	/	83	/	/
CCS(=O)(=O)c1ccc2oc(SCC(=O)NC3CCCC(C)C3C)nc2c1 (stereo not given)	/	.	/	/
SMILES	RORa activator	Calb biofilm kill	JNK3 inh	SF-1 act
c1ccc(COc2ccc(OCCn3cncn3)cc2)cc1	.	.	.	54.8
N#Cc1cc2c(nc1SC1CCCCC1O)CCCC2 (stereo not given)	/	.	/	/
O=C(c1ccccc1)c1ccc2nc[nH]c2c1	.	.	.	.
CCCCOc1ccc(-c2nnn(CC(=O)NCc3ccco3)n2)cc1	198	.	.	.
Cc1ccc(C(=O)C2(C)C3c4cc(Br)ccc4OC(=O)C32C(=O)c2ccco2)cc1 (stereo not given)	/	.	/	/
COc1ccc2sc(N3C(=O)C4CC=C(C)CC4C3=O)nc2c1 (stereo not given)	.	.	.	.
Cc1ccccc1C(=O)Nc1ccc(Cl)cn1	56	.	.	.
Cc1ccccc1NC(=O)c1ccc(NC(=O)c2ccco2)cc1	.	.	.	.
Cc1ccccc1-c1noc(-c2ccc(Cl)cc2)n1	/	.	/	/
O=C(OC1CCCCC1)c1ccc(NC(=O)c2ccco2)cc1	49	.	.	60
CCOC(=O)c1ccc(NC(=O)CSc2nnnn2CCCO)cc1	.	.	.	.
O=c1c2ccccc2nc2n1CCCCC2	.	.	.	.
COC(=O)c1cccc(C(=O)Nc2cnc3ccccc3c2)n1	.	/	.	97.3
CC(C)CC(=O)Nc1ccc2oc(-c3cccnc3)nc2c1	.	.	.	.
c1ccc2c3c([nH]c2c1)-c1[nH]ncc1CC3	.	.	54	.
Cc1ccc(SCCC(=O)N2CCCC2)cc1	.	.	.	.
N#Cc1c(N)oc(-c2ccc3c(c2)OCO3)c1-c1ccc2c(c1)OCO2	.	.	/	.
COc1ccc2oc(C(=O)C3CC3)c(N)c2c1	68	.	.	74
CC1CCN(c2ccc(NC(=O)c3cccnc3)cc2)CC1	.	.	.	59
Cc1nn2c([nH]c(=O)c3ccccc32)c1C=O	/	.	/	/
CCCn1c(N)c(C(=O)CSc2nnnn2-c2ccc(O)cc2)c(=O)n(C)c1=O	/	83	/	/
C=CCn1c(C)cc(C(=O)CSc2nc3ccccc3c(=O)[nH]2)c1C	.	.	.	112
CN1CCN(c2c3c(c(C#N)c4nc5ccccc5n24)CCCC3)CC1	.	.	.	.

Screening data deposited in PubChem by several laboratories.
